Series [1] deals with T1, Carboxypeptidase G2 (Pseudomonas aeruginosa (strain ATCC 15692 / PAO1 / 1C / PRS 101 / LMG12228)) (UniProt Q9I056).
T1 sequence (whole entry): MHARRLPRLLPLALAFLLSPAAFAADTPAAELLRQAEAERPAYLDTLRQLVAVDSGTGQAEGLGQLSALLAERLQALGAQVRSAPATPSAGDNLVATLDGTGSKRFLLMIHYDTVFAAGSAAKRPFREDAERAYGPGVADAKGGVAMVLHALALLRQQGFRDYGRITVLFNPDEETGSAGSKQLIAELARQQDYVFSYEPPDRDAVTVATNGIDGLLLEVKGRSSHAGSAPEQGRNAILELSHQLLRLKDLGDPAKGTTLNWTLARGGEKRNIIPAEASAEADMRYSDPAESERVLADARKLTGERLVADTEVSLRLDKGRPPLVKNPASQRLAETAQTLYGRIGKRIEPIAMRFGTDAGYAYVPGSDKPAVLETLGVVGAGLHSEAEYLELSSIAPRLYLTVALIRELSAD
The series can be described thus: (§1) The kinetics of activation of the self-immolative prodrug by Carboxypeptidase G2 was measured. Put shortly: (§2)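 CPG2 (50 mU) with prodrug 5-50 µM in 5 µM steps in CPG2 assay buffer (100 mM Tris-HCl pH 7.3, 260 µM ZnCl₂), 37 °C. Remaining prodrug quantified by HPLC at 0, 5, 10, 15 and 20 min; Km and kcat derived.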

Series [2] concerns the target T1, Carboxypeptidase G2 (Pseudomonas aeruginosa (strain ATCC 15692 / PAO1 / 1C / PRS 101 / LMG12228)). Description: Ratio of kinetic constants Kcat and Km was determined against Carboxypeptidase G2. A digest of the protocol:
as §2

Series [3] can be described thus: Half-life period (prodrug) was determined. It is filed as ADME. Put shortly: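 Aqueous stability: 100 µM compound in CPG2 assay buffer (100 mM Tris-HCl pH 7.3, 260 µM ZnCl₂). Remaining parent measured by isocratic reverse-phase HPLC (10 mM ammonium acetate pH 5.0/methanol, UV 250 or 265-275 nm) at several times. Half-life from one-phase exponential decay fit. Labile compounds instead followed by absorbance change over 3 min; t½ = 0.69/rate constant.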

Series [4] concerns WiDr. Description: Cytotoxicity in WiDr cells expressing surface-tethered carboxypeptidase G2 (CPG2). Format: functional, cell-based. Conditions: Homo sapiens. A digest of the protocol:
(§3)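 WiDr cells stably expressing surface-tethered CPG2 (stCPG2(Q)3) or β-galactosidase control; 2 × 10⁶ cells seeded, confluent after 48 h. Compound in DMSO stock diluted in medium, re-added at similar concentration after 1 h, further 20 h exposure. Cells reseeded in quadruplicate at ~2 × 10³/well, grown until controls confluent; SRB stain, 590 nm. IC50 from log dose-response sigmoid fit.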

Series [5] concerns WiDr. Description: Cytotoxicity in WiDr cells expressing beta-galactosidase control. The settings on record: Homo sapiens. Format: functional, cell-based. A digest of the protocol:
as §3

The nature of series [6]: Ratio of the half-life period of the prodrug and the drug was determined. It is filed as ADME.
Series [7] deals with WiDr. The series can be described thus: Compound was tested for cytotoxicity in WiDr cells engineered for stable expression of beta-galactosidase. It is filed as functional, cell-based. Conditions: Homo sapiens. Put shortly:
as §3

Series [8] has as its system WiDr. The series can be described thus: Compound was tested for cytotoxicity in WiDr cells engineered for stable expression of surface-tethered CPG2. The settings on record: Homo sapiens. Format: functional, cell-based. Put shortly:
as §3

Compound in series [9]: CN(C(=O)OCc1ccc(NC(=O)N[C@@H](CCC(=O)O)C(=O)O)cc1)c1ccc(N(CCCl)CCCl)cc1
The description is as §1. Put shortly:
as §2

Compound in series [10]: CN(C(=O)OCc1ccc(OC(=O)N[C@@H](CCC(=O)O)C(=O)O)cc1)c1ccc(N(CCCl)CCCl)cc1
The series is described as §1. A digest of the protocol:
as §2

Compound in series [11]: O=C(O)CC[C@H](NC(=O)Nc1ccc(CO)cc1)C(=O)O
The description is as §1. Put shortly:
as §2

Compound in series [12]: O=C(O)CC[C@H](NC(=O)Nc1ccc(COC(=O)Nc2ccc(N(CCCl)CCCl)cc2)cc1)C(=O)O
Described as §1. Put shortly:
as §2

Compound in series [13]: O=C(O)CC[C@H](NC(=O)Nc1ccc(COC(=O)Nc2ccccc2N(CCCl)CCCl)cc1)C(=O)O
The description is as §1. Put shortly: as §2

Compound in series [14]: O=C(O)CC[C@H](NC(=O)Oc1ccc(CO)cc1)C(=O)O
The description is as §1. A digest of the protocol:
as §2

Compound in series [15]: O=C(O)CC[C@H](NC(=O)Oc1ccc(COC(=O)Nc2ccc(N(CCCl)CCCl)cc2)cc1)C(=O)O
The description is as §1. A digest of the protocol:
as §2

Compound in series [16]: O=C(O)CC[C@H](NC(=O)Oc1ccc(COC(=O)Nc2ccccc2N(CCCl)CCCl)cc1)C(=O)O
Described as §1. A digest of the protocol:
as §2

Experimental findings from ChEMBL document CHEMBL1136779 (J Med Chem, 2003) are described below.

In the case of `O=C(O)CC[C@H](NC(=O)Oc1ccc(CO)cc1)C(=O)O`, in [1], the k cat came to 140 s⁻¹. In addition, in [2], the k cat/Km was 82.3.

As for `O=C(O)CC[C@H](NC(=O)Nc1ccc(CO)cc1)C(=O)O`, the k cat in series [1] is 65.4 s⁻¹. Also, the k cat/Km in [2] is 21.1.

As to `O=C(O)CC[C@H](NC(=O)Oc1ccc(COC(=O)Nc2ccc(N(CCCl)CCCl)cc2)cc1)C(=O)O`, in [1], the k cat is less than 10 s⁻¹.

With `CS(=O)(=O)OCCN(CCOS(C)(=O)=O)c1ccccc1NC(=O)OCc1ccc(OC(=O)N[C@@H](CCC(=O)O)C(=O)O)cc1`, the T1/2 in [3] came to 10.8 min. Besides, the values for the IC50 in the series on WiDr [4] and in the series on WiDr [5] were 40 µM and 208 µM, respectively.

As to `CN(C(=O)OCc1ccc(NC(=O)N[C@@H](CCC(=O)O)C(=O)O)cc1)c1ccc(N(CCI)CCI)cc1`, the T1/2 in series [3] came out at 3.9 min. Besides, the IC50 with WiDr [4] amounted to 1.5 µM. Also, the Ratio in [6] was found to be 6.5.

For `CS(=O)(=O)OCCN(CCCl)c1ccc(C(=O)N[C@@H](CCC(=O)O)C(=O)O)cc1`, the T1/2 in [3] was determined as 59 min. Besides, the IC50 in the series with WiDr [7] turned out to be 3230 µM; with WiDr [8] it was 100 µM. Moreover, the Ratio in [6] amounted to 2.3.

`O=C(O)CC[C@H](NC(=O)Nc1ccc(COC(=O)Nc2ccccc2N(CCCl)CCCl)cc1)C(=O)O`: the T1/2 in series [3] was 107.5 min. Moreover, the k cat in series [1] is 2.92 s⁻¹. Moreover, in series [2], the k cat/Km is 5.31. Besides, the IC50 with WiDr [4] stood at 4.5 µM; in the series on WiDr [5], 21.1 µM. In series [6], the Ratio was 13.9.

Take `O=C(O)CC[C@H](NC(=O)Oc1ccc(COC(=O)Nc2ccccc2N(CCCl)CCCl)cc1)C(=O)O`: in series [3], the T1/2 is recorded as 146.3 min. The k cat in series [1] worked out at 4.27 s⁻¹. In [2], the k cat/Km was found to be 4.14. Besides, the results for the IC50 in the series with WiDr [4] and with WiDr [5] were 28.1 µM and 38.1 µM, respectively. In addition, in series [6], the Ratio is 11.9.

As for `CN(C(=O)OCc1ccc(NC(=O)N[C@@H](CCC(=O)O)C(=O)O)cc1)c1ccc(N(CCBr)CCBr)cc1`, the T1/2 in series [3] was determined as 2.8 min. The same molecule had an IC50 in the series with WiDr [4] of 4.1 µM. The Ratio in series [6] is 1.

Take `O=C(O)CC[C@H](NC(=O)Oc1ccc(COC(=O)Nc2ccccc2N(CCBr)CCBr)cc1)C(=O)O`: the T1/2 in series [3] amounted to 3.74 min. In addition, the IC50 was 95.2 µM with WiDr [4] and 183 µM in the series with WiDr [5]. Further, in [6], the Ratio worked out at 3.5.

Consider `O=C(O)CC[C@H](NC(=O)Nc1ccc(COC(=O)Nc2ccc(N(CCI)CCI)cc2)cc1)C(=O)O`, for which the T1/2 in series [3] amounted to 0.97 min. The values for the IC50 in the series with WiDr [4] and with WiDr [5] were 1.8 µM and 180 µM, respectively. Further, the Ratio in [6] was 1.9.

As for `O=C(O)CC[C@H](NC(=O)Oc1ccc(COC(=O)Nc2ccc(N(CCI)CCI)cc2)cc1)C(=O)O`, the T1/2 in series [3] came to 0.98 min. In addition, the results for the IC50 in the series on WiDr [4] and in the series with WiDr [5] were 1.3 µM and 53.6 µM, respectively. In addition, in [6], the Ratio was 2.

For `O=C(O)CC[C@H](NC(=O)Oc1ccc(COC(=O)Nc2ccc(N(CCBr)CCBr)cc2)cc1)C(=O)O`, the T1/2 in series [3] came out at 0.9 min. In addition, the IC50 with WiDr [4] was found to be 2.6 µM; in the series on WiDr [5] it was 99.7 µM. Further, in [6], the Ratio stood at 0.4.

As to `CN(C(=O)OCc1ccc(NC(=O)N[C@@H](CCC(=O)O)C(=O)O)cc1)c1ccc(N(CCCl)CCCl)cc1`, the T1/2 in [3] was found to be 173.6 min. The k cat in [1] is 5.5 s⁻¹. Further, the k cat/Km in series [2] worked out at 0.91. Besides, the values for the IC50 in the series on WiDr [4] and with WiDr [5] were 2.5 µM and 39.7 µM, respectively. In addition, in series [6], the Ratio is reported as 20.9.

On to `O=C(O)CC[C@H](NC(=O)Nc1ccc(COC(=O)Nc2ccccc2N(CCBr)CCBr)cc1)C(=O)O`, for which, in series [3], the T1/2 is 3 min. The figures for the IC50 in the series on WiDr [4] and in the series with WiDr [5] were 4.7 µM and 118 µM, respectively. Besides, the Ratio in series [6] came out at 3.5.

As to `O=C(O)CC[C@H](NC(=O)Nc1ccc(COC(=O)Nc2ccc(N(CCBr)CCBr)cc2)cc1)C(=O)O`, in series [3], the T1/2 stood at 0.85 min. Also, the results for the IC50 in the series on WiDr [4] and in the series on WiDr [5] were 3.1 µM and 205 µM, respectively. Further, the Ratio in series [6] is recorded as 0.4.

Consider `CS(=O)(=O)OCCN(CCCl)c1ccccc1NC(=O)OCc1ccc(OC(=O)N[C@@H](CCC(=O)O)C(=O)O)cc1`, for which the T1/2 in series [3] stood at 10 min. In addition, the results for the IC50 with WiDr [4] and with WiDr [5] were 28.5 µM and 148 µM, respectively.

Turning to `CN(C(=O)OCc1ccc(OC(=O)N[C@@H](CCC(=O)O)C(=O)O)cc1)c1ccc(N(CCI)CCI)cc1`, the T1/2 in [3] is 4.6 min. The IC50 is 2.6 µM with WiDr [4] and 21.5 µM with WiDr [5]. The Ratio in [6] is reported as 7.7.

With `O=C(O)CC[C@H](NC(=O)Nc1ccc(COC(=O)Nc2ccc(N(CCCl)CCCl)cc2)cc1)C(=O)O`, in series [1], the k cat turned out to be 10 s⁻¹.

Turning to `O=C(O)CC[C@H](NC(=O)Oc1ccc(COC(=O)Nc2ccccc2N(CCI)CCI)cc1)C(=O)O`, the T1/2 in series [3] came out at 2.1 min. In addition, the IC50 was determined as 19 µM in the series on WiDr [4] and 73.3 µM with WiDr [5].

On to `CN(C(=O)OCc1ccc(OC(=O)N[C@@H](CCC(=O)O)C(=O)O)cc1)c1ccc(N(CCCl)CCCl)cc1`, for which the T1/2 in series [3] worked out at 173.6 min. The k cat in series [1] turned out to be 4.32 s⁻¹. Moreover, the k cat/Km in [2] was 1.78. In addition, the IC50 is 1.7 µM in the series on WiDr [4] and 19.6 µM in the series on WiDr [5]. Further, in [6], the Ratio is on record as 20.6.

With `O=C(O)CC[C@H](NC(=O)Nc1ccc(COC(=O)Nc2ccccc2N(CCI)CCI)cc1)C(=O)O`, in series [3], the T1/2 came out at 2.7 min. Further, the IC50 was determined as 3 µM in the series on WiDr [4] and 149 µM in the series on WiDr [5].

Consider `CN(C(=O)OCc1ccc(OC(=O)N[C@@H](CCC(=O)O)C(=O)O)cc1)c1ccc(N(CCBr)CCBr)cc1`, for which, in [3], the T1/2 stood at 2.7 min. Moreover, the IC50 in the series on WiDr [4] amounted to 3.6 µM; in the series with WiDr [5], 27.2 µM. For the same molecule, the Ratio in series [6] came to 1.

B1: Carboxypeptidase G2 (Pseudomonas aeruginosa (strain ATCC 15692 / PAO1 / 1C / PRS 101 / LMG12228)), Q9I056 (protein)
chain: MHARRLPRLLPLALAFLLSPAAFAADTPAAELLRQAEAERPAYLDTLRQLVAVDSGTGQAEGLGQLSALLAERLQALGAQVRSAPATPSAGDNLVATLDGTGSKRFLLMIHYDTVFAAGSAAKRPFREDAERAYGPGVADAKGGVAMVLHALALLRQQGFRDYGRITVLFNPDEETGSAGSKQLIAELARQQDYVFSYEPPDRDAVTVATNGIDGLLLEVKGRSSHAGSAPEQGRNAILELSHQLLRLKDLGDPAKGTTLNWTLARGGEKRNIIPAEASAEADMRYSDPAESERVLADARKLTGERLVADTEVSLRLDKGRPPLVKNPASQRLAETAQTLYGRIGKRIEPIAMRFGTDAGYAYVPGSDKPAVLETLGVVGAGLHSEAEYLELSSIAPRLYLTVALIRELSAD
Take B1: the Km in series [9] was 6.05 µM; in [10], 2.43 µM; in series [11], 3.1 µM; in series [12], less than 5 µM; in series [13] it was 0.55 µM; in series [14], 1.7 µM. Further, the Km in series [15] was less than 5 µM; in [16], 1.02 µM.
